This note sets out measurements from ChEMBL document CHEMBL4732114, “Design and structural optimization of novel 2H-benzo[h]chromene derivatives that target AcrB and reverse bacterial multidrug resistance” (Eur J Med Chem, 2021).

≈ marks a conversion by molar mass, not a printed value.

Series [1] addresses T1, Multidrug efflux pump subunit AcrB (Escherichia coli (strain K12)) (UniProt P31224).
T1 sequence (whole entry): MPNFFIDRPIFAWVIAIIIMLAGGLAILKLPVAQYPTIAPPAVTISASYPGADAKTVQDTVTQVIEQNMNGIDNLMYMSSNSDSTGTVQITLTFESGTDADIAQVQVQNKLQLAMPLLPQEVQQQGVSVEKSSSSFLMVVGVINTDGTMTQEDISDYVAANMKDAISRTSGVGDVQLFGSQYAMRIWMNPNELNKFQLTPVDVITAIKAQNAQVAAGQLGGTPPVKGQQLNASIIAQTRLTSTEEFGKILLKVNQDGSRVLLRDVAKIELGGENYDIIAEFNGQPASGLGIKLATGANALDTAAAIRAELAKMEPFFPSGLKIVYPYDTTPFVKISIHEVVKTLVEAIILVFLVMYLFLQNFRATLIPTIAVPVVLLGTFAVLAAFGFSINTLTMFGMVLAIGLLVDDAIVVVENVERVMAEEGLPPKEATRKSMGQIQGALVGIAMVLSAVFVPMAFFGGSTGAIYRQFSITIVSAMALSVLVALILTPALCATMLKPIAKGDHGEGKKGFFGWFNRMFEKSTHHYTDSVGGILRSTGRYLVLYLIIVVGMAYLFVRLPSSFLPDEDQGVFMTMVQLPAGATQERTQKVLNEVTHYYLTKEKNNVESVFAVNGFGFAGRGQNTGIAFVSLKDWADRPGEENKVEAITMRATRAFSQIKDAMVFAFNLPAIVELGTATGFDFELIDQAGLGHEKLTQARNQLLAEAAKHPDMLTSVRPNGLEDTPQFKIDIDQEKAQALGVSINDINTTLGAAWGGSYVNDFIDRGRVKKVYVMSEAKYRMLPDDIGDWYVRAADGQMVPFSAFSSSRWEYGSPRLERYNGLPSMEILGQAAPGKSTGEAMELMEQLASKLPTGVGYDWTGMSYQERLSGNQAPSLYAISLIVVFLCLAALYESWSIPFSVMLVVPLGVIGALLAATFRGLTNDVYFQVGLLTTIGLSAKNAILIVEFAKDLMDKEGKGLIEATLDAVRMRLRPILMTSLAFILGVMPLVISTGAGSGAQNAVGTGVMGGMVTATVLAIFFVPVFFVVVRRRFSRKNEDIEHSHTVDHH
The settings on record: Escherichia coli BW25113; dose 64.0 µg/ml.

In series [2] the target is T1, Multidrug efflux pump subunit AcrB (Escherichia coli (strain K12)). Description: Inhibition of AcrB in multidrug-resistant Escherichia coli BW25113 assessed as potentiation of chloramphenicol-induced antibacterial activity by measuring chloramphenicol MIC at 64 ug/ml by checkerboard titration method (reference value: 8 ug/ml). As to conditions: dose 64.0 µg/ml; call rule not given here.
For series [3] the target is unchanged. Description: Inhibition of AcrB in multidrug-resistant Escherichia coli BW25113 assessed as potentiation of levofloxacin-induced antibacterial activity by measuring levofloxacin MIC at 128 ug/ml by checkerboard titration method (reference value: 0.06 ug/ml). As to conditions: dose 128.0 µg/ml.
Series [4] has the same target. As to conditions: Escherichia coli BW25113; dose 16.0 µg/ml.
The target is the same in series [5]. The series is described as follows: Inhibition of AcrB in multidrug-resistant Escherichia coli BW25113 assessed as potentiation of erythromycin-induced antibacterial activity by measuring erythromycin MIC at 64 ug/ml by checkerboard titration method (reference value: 64 ug/ml). The settings on record: dose 64.0 µg/ml.
Series [6] is described as follows: Toxicity in multidrug-resistant Escherichia coli BW25113 assessed as growth inhibition by two-fold broth dilution method.
For series [7], the system named is Cell membrane. Description: Induction of inner membrane permeabilization in wild type Escherichia coli BW25113 assessed as perturbation of proton motive force at 8 ug/ml measured after 10 mins in presence of CCCP and glucose by Di0C2(3) probe based fluorescence assay. As to conditions: escherichia coli bw25113, 10 min, dose 8 µg/ml. Put shortly: (§1)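 Cell suspensions were left untreated or exposed to 8-128 µg/mL compound for 10 min. DiOC₂(3) was then added and fluorescence followed to a plateau. Cells were re-energized with 0.5% glucose, and the rise in fluorescence was read as membrane-potential build-up. CCCP was added last to dissipate the potential.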

Series [8] in a line: Toxicity in multidrug-resistant Escherichia coli BW25113 harboring AcrB deletion mutant assessed as growth inhibition by two-fold broth dilution method.
The target in series [9] is T1, Multidrug efflux pump subunit AcrB (Escherichia coli (strain K12)). The series is described as follows: Inhibition of AcrB in multidrug-resistant Escherichia coli BW25113 assessed as potentiation of erythromycin-induced antibacterial activity by measuring erythromycin MIC at 32 ug/ml by checkerboard titration method (reference value: 64 ug/ml). The settings on record: dose 32.0 µg/ml.

Series [10] has the same target. Description: Inhibition of AcrB in multidrug-resistant Escherichia coli BW25113 assessed as potentiation of levofloxacin-induced antibacterial activity by measuring levofloxacin MIC at 32 ug/ml by checkerboard titration method (reference value: 0.06 ug/ml). As to conditions: dose 32.0 µg/ml.
Series [11] shares this target. The series is described as follows: Inhibition of AcrB in multidrug-resistant Escherichia coli BW25113 assessed as potentiation of tetraphenylphosphonium-induced antibacterial activity by measuring tetraphenylphosphonium MIC at 32 ug/ml by checkerboard titration method (reference value: 1024 ug/ml). As to conditions: dose 32.0 µg/ml.
The target is the same in series [12]. Description: Inhibition of AcrB in multidrug-resistant Escherichia coli BW25113 assessed as potentiation of erythromycin-induced antibacterial activity by measuring erythromycin MIC at 128 ug/ml by checkerboard titration method (reference value: 64 ug/ml). As to conditions: dose 128.0 µg/ml.
For series [13] the target is unchanged. Description: Inhibition of AcrB in multidrug-resistant Escherichia coli BW25113 assessed as potentiation of levofloxacin-induced antibacterial activity by measuring levofloxacin MIC at 64 ug/ml by checkerboard titration method (reference value: 0.06 ug/ml). As to conditions: dose 64.0 µg/ml.
Series [14] has as its system Cell membrane. The series is described as follows: Induction of inner membrane permeabilization in wild type Escherichia coli BW25113 assessed as perturbation of proton motive force at 64 ug/ml measured after 10 mins in presence of CCCP and glucose by Di0C2(3) probe based fluorescence assay. The settings on record: escherichia coli bw25113, 10 min, dose 64 µg/ml. Put shortly:
as §1

For series [15], the target named is T1, Multidrug efflux pump subunit AcrB (Escherichia coli (strain K12)). The series is described as follows: Inhibition of AcrB in multidrug-resistant Escherichia coli BW25113 assessed as potentiation of levofloxacin-induced antibacterial activity by measuring levofloxacin MIC at 8 ug/ml by checkerboard titration method (reference value: 0.06 ug/ml). The settings on record: dose 8.0 µg/ml.

In series [16] the test system is Cell membrane. Description: Induction of inner membrane permeabilization in wild type Escherichia coli BW25113 assessed as perturbation of proton motive force at 32 ug/ml measured after 10 mins in presence of CCCP and glucose by Di0C2(3) probe based fluorescence assay. The settings on record: escherichia coli bw25113, 10 min, dose 32 µg/ml. An outline of the steps:
as §1

Series [17] has as its system Cell membrane. The series is described as follows: Induction of inner membrane permeabilization in wild type Escherichia coli BW25113 assessed as perturbation of proton motive force at 128 ug/ml measured after 10 mins in presence of CCCP and glucose by Di0C2(3) probe based fluorescence assay. The settings on record: escherichia coli bw25113, 10 min, dose 128 µg/ml. An outline of the steps: as §1

For the molecule `CC1(C)CCc2c(C(=O)N3CCOCC3)cc3c(OCc4ccc(C(F)(F)F)cc4)cccc3c2O1`, the MIC in series [1] is 16 µg/mL (≈ 32 µM); in [2], 8 µg/mL; in series [3] it was 0.06 µg/mL; in series [4], 16 µg/mL (≈ 32 µM); in series [5] it was 16 µg/mL; in [6] it was over 512 µg/mL. The MIC in series [8] was over 128 µg/mL; in [9], 64 µg/mL; in [10] it was 0.06 µg/mL; in [11], 512 µg/mL; in series [12], 16 µg/mL; in series [13], 0.06 µg/mL. In addition, the MIC in [15] stood at 0.06 µg/mL. Besides, the Activity entry in the series on Cell membrane [7] and in the series with Cell membrane [14] was “Not Active” throughout.

Turning to `CC1(C)CC(=O)c2ccc(OCC(=O)Nc3ccc(C#N)c(C(F)(F)F)c3)cc2O1`, the MIC in series [1] is 16 µg/mL (≈ 38.2 µM); in series [2] it was 4 µg/mL; in series [4] it was 16 µg/mL (≈ 38.2 µM); in [5], 64 µg/mL; in series [6], over 512 µg/mL; in series [8] it was over 128 µg/mL. Moreover, the MIC in series [9] came out at 64 µg/mL; in series [10] it was 0.06 µg/mL; in series [11], 512 µg/mL; in series [13] it was 0.06 µg/mL; in series [15], 0.06 µg/mL. The Activity result with Cell membrane [16] and with Cell membrane [14] was “Not Active” throughout.

In the case of `CC1(C)CCc2c(-c3nnco3)cc3c(OCc4ccc(C#N)cc4)cccc3c2O1`, the MIC is 16 µg/mL (≈ 38.9 µM) in series [1]; 4 µg/mL in [2]; 0.06 µg/mL in series [3]; 16 µg/mL (≈ 38.9 µM) in [4]; 64 µg/mL in series [5]; over 512 µg/mL in series [6]. Further, the MIC was over 128 µg/mL in series [8]; 64 µg/mL in series [9]; 0.06 µg/mL in series [10]; 1020 µg/mL in series [11]; 32 µg/mL in series [12]; 0.06 µg/mL in series [13]. Moreover, the MIC in series [15] was determined as 0.06 µg/mL. Also, the Activity result with Cell membrane [17] and in the series with Cell membrane [14] was “Not Active” in each case.

In the case of `CC1(C)CCc2c(C(=O)N3CCOCC3)cc3c(OCc4ccccc4)cccc3c2O1`, the MIC is 16 µg/mL (≈ 37.1 µM) in series [1]; 4 µg/mL in series [2]; 0.03 µg/mL in [3]; 16 µg/mL (≈ 37.1 µM) in series [4]; 16 µg/mL in [5]; over 512 µg/mL in series [6]. The MIC in series [8] is over 128 µg/mL; in series [9], 64 µg/mL; in series [10], 0.03 µg/mL; in series [11], 512 µg/mL; in series [12] it was 8 µg/mL; in series [13] it was 0.03 µg/mL. Besides, in series [15], the MIC came out at 0.03 µg/mL. Besides, the Activity result in the series with Cell membrane [7] and in the series with Cell membrane [14] was “Not Active” throughout.

On to `CC1(C)CCc2c(C(=O)O)cc3c(OCc4ccccc4)cccc3c2O1`, for which the MIC is 16 µg/mL (≈ 44.1 µM) in series [1]; 4 µg/mL in [2]; 0.01 µg/mL in [3]; 16 µg/mL (≈ 44.1 µM) in [4]; 64 µg/mL in series [5]; over 512 µg/mL in series [6]. Besides, the MIC was over 128 µg/mL in series [8]; 64 µg/mL in series [9]; 0.06 µg/mL in series [10]; 512 µg/mL in series [11]; 32 µg/mL in [12]; 0.01 µg/mL in series [13]. Besides, the MIC in series [15] was found to be 0.06 µg/mL. In addition, the Activity entry was “Active” in the series with Cell membrane [16] and “Not Active” in the series on Cell membrane [14].

In the case of `CC(C)NCCOc1ccc2c(c1)OC(C)(C)CC2=O`, the MIC is 16 µg/mL (≈ 57.7 µM) in series [1]; 8 µg/mL in series [2]; 0.03 µg/mL in series [3]; 16 µg/mL (≈ 57.7 µM) in series [4]; 64 µg/mL in series [5]; over 512 µg/mL in [6]. The MIC in series [8] was over 128 µg/mL; in [9], 64 µg/mL; in series [10], 0.03 µg/mL; in series [11], 1020 µg/mL; in series [12], 64 µg/mL; in [13], 0.03 µg/mL. In series [15], the MIC amounted to 0.03 µg/mL. Moreover, the Activity result in the series on Cell membrane [7] was “Not Active”.

For `C=CC(=O)Nc1ccc(COc2cccc3c4c(c(C(=O)N5CCOCC5)cc23)CCC(C)(C)O4)cc1`, the MIC is 16 µg/mL (≈ 32 µM) in series [1]; 4 µg/mL in [2]; 0.01 µg/mL in series [3]; 16 µg/mL (≈ 32 µM) in series [4]; 16 µg/mL in [5]; over 512 µg/mL in series [6]. For the same molecule, the MIC in series [8] is over 128 µg/mL; in series [9], 16 µg/mL; in series [10], 0.06 µg/mL; in [11] it was 256 µg/mL; in series [12], 8 µg/mL; in series [13], 0.06 µg/mL. The MIC in series [15] amounted to 0.06 µg/mL. Besides, the Activity result in the series with Cell membrane [7] and with Cell membrane [17] was “Not Active” each time.
